SENP6 inh – inhibitors of human SENP6 protease | Q9GZR1 | Recombinant SENP6 catalytic domain, aminoluciferin luminescence | inhibition, % at 10 µM | actives 1.8% (n = 330,000) | AID 2599;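 active = inhibition above about 50% at the single tested dose, limit read from the data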;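 also: plate controls were DMSO wells with enzyme for no effect and DMSO wells lacking enzyme for full effect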
SENP8 block-1 – SENP8 protease inhibition. Q96LD8. purified SENP8, Z-RLRGG-aminoluciferin cleavage, luminescence. inhibition, % at 10 µM. actives 1.2% (n = 330,000). AID 2540; in the data active = inhibition above about 50%
Target sequence (Q96LD8 whole entry, looked up): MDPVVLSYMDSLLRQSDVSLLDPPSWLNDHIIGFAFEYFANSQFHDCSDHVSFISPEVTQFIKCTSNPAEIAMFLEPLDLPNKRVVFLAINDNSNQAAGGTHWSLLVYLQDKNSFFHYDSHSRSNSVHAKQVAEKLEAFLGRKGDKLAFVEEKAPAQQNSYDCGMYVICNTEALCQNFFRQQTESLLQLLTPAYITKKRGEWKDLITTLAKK
SENP8 block-2 – blocks human SENP8 cleavage of Nedd8 substrate | Q96LD8 | recombinant SENP8, Nedd8 substrate fluorescence | inhibition, % at 20 µM | actives 0.64% (n = 360,000); in the data active = inhibition mostly above about 40%, no sharp cut-off; inactive = mostly below about 27%
SENP1 inh – blocks the human SENP1 SUMO protease catalytic domain; recombinant SENP1 catalytic domain, CyPet-SUMO1-YPet FRET cleavage; AID 624204; inhibition, % at 10 µM; Q9P0U3; actives 0.21% (n = 360,000);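 active = inhibition at least 30% at 10 µM, raw YFP signal under a set limit, fluorescence ratio 0.5 to 1.5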;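 also: 0% = enzyme with DMSO and 100% = no enzyme wells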
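Assay system – human recombinant His6-tagged SENP1 catalytic domain enzyme · Input – SENP1 enzyme, 20 pM final · Buffer or medium – Tris pH 8 buffer plus EDTA, NaCl, BME, BSA, NP40, catalase · Schedule – 50 min reaction at room temperature · Technique – FRET read of cyan and yellow fluorescence · Control set – no-enzyme wells low, DMSO-plus-enzyme wells high control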
HSP90 refold inh – inhibitors of HSP90 luciferase refolding in rabbit reticulocyte lysate. luciferase refolding luminescence, 3 h. AID 1789. actives 0.91% (n = 290,000). inhibition, % at 5.6 µM;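 active = inhibition above the screen-wide mean plus 3 SD, computed separately per campaign, cut at about 16% in these data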;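 also: 0% = DMSO wells and 100% = 60 µM geldanamycin wells; inhibitors lower the luminescence because luciferase stays unfolded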
SENP7 inh – inhibitors of human SENP7 protease; inhibition, % at 5 µM; actives 1.5% (n = 330,000); AID 434973; Q9BQF6; recombinant SENP7, Z-RLRGG-aminoluciferin luminescence, 40 min;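 active = inhibition above about 50% at the single test dose, limit read from the data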;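 also: plate controls were DMSO with enzyme for no effect and no enzyme buffer wells for full effect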
Target sequence (Q9BQF6 706-1050 limits assumed): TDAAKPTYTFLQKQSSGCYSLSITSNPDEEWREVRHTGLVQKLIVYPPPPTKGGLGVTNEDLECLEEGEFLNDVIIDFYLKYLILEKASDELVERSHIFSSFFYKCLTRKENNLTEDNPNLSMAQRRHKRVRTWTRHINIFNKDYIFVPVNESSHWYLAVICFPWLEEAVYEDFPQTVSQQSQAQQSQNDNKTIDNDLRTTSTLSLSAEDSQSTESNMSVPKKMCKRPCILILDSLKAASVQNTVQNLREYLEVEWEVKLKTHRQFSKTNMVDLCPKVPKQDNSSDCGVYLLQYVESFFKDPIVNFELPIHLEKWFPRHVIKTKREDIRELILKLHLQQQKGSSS
SENP8 confirm – human SENP8 inhibition, confirmed; shares compounds with SENP7 inh; AID 488912; actives 40% (n = 6,200); inhibition, % at 12.5 µM; Recombinant SENP8, Z-RLRGG-aminoluciferin luminescence, 60 min;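 active = mean inhibition across replicates above about 50%, limit read from the data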
SENP6 conf – confirmation of human SENP6 protease inhibitors | AID 488915 | recombinant SENP6, Z-RLRGG-aminoluciferin luminescence | inhibition, % at 12.5 µM | actives 58% (n = 6,200) | shares compounds with SENP7 inh
SENP7 confirm – human SENP7 inhibition, confirmed; shares compounds with SENP7 inh; recombinant SENP7, Z-RLRGG-aminoluciferin luminescence, 40 min; inhibition, % at 12.5 µM; actives 69% (n = 6,200); AID 488917
Casp3 select – inhibits human caspase-3 in SENP selectivity test. shares compounds with SENP7 inh. purified caspase-3, Z-DEVD-aminoluciferin luminescence, 60 min. inhibition, % at 12.5 µM. actives 60% (n = 6,200);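 active = mean inhibition above about 50%, limit read from the data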;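 also: plate controls were enzyme with DMSO for no effect and wells without caspase-3 for full effect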
SENP luc ctr – luminescence interference (SENP counter-screen); shares compounds with SENP7 inh; Pre-incubated SENP8/Z-RLRGG-aminoluciferin, luciferase luminescence interference; inhibition, % at 12.5 µM; actives 39% (n = 6,200); AID 488919;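 active = mean inhibition above about 50% when retested at one dose, limit read from the data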;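 also: plate controls were DMSO wells with completed reaction for no effect and substrate without enzyme for full effect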
Numbers without * were called inactive. Hits are enriched below; roughly 2.9% of the tested compounds scored in any of these assays.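 The calls were made as follows, unless noted: active = mean inhibition above about 50% in the one-dose retest (limit read from the data); inactive = the rest.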

What do the screens show for `Cc1ccccc1C(=O)Nc1ccc(Br)cn1`?
SENP6 inh: 59*; SENP8 block-1: 39; SENP8 block-2: 6; SENP1 inh: 1; HSP90 refold inh: 0; SENP7 inh: 51*; SENP8 confirm: 7; SENP6 conf: 40; SENP7 confirm: 79*; Casp3 select: 63*; SENP luc ctr: 16

Results for O=C(Nc1nc2ccc(Cl)cc2s1)c1ccc(Br)o1 ?
SENP6 inh: 53*; SENP8 block-1: 30; SENP8 block-2: -274; SENP1 inh: -7; HSP90 refold inh: -3; SENP7 inh: 59*; SENP8 confirm: 10; SENP6 conf: 18; SENP7 confirm: 7; Casp3 select: 16; SENP luc ctr: 6

Results for CCOC(=O)c1sc(NC(=O)c2ccccc2)cc1C ?
SENP6 inh: 93*; SENP8 block-1: 77*; SENP8 block-2: -44; SENP1 inh: -2; HSP90 refold inh: -6; SENP7 inh: 94*; SENP8 confirm: 57*; SENP6 conf: 90*; SENP7 confirm: 100*; Casp3 select: 84*; SENP luc ctr: 39

What do the screens show for `O=C(Nc1nnc(SCc2ccccc2)s1)c1cccc([N+](=O)[O-])c1`?
SENP6 inh: 84*; SENP8 block-1: 71*; SENP8 block-2: 16; SENP1 inh: 1; HSP90 refold inh: 2; SENP7 inh: 22; SENP8 confirm: 68*; SENP6 conf: 66*; SENP7 confirm: 83*; Casp3 select: 53*; SENP luc ctr: 44

How did C[C@@H](NC(=O)/C(C#N)=C/c1ccc(O)c(O)c1)c1ccccc1 do in these assays?
SENP6 inh: -4; SENP8 block-1: 3; SENP8 block-2: -50; SENP1 inh: -74; SENP7 inh: 2

Results for COc1cc(OC)cc(C(=O)OCC(=O)c2cc(C)n(CC3CCCO3)c2C)c1 (stereo not given) ?
SENP6 inh: 68*; SENP8 block-1: 48; SENP8 block-2: 0; SENP1 inh: 0; SENP7 inh: 22; SENP8 confirm: 57*; SENP6 conf: 49; SENP7 confirm: 79*; Casp3 select: 53*; SENP luc ctr: 3

How did Cc1ccc(-c2cc(-c3ccccc3)no2)c(O)c1 do in these assays?
SENP8 block-2: -61; SENP1 inh: 1; HSP90 refold inh: 16

How did COc1ccc2cc3cc(C(=O)N4CCCCC4C)oc3nc2c1 (stereo not given) do in these assays?
SENP6 inh: 64*; SENP8 block-1: 52*; SENP8 block-2: -410; SENP1 inh: 2; HSP90 refold inh: -2; SENP7 inh: 67*; SENP8 confirm: 64*; SENP6 conf: 61*; SENP7 confirm: 88*; Casp3 select: 75*; SENP luc ctr: 22

What do the screens show for `COc1ccccc1NC(=O)Nc1ccnn1C1CCN(C(=O)C2CCOC2)CC1` (stereo not given)?
SENP8 block-2: 17; SENP1 inh: 2

How did CCOC(=O)c1ccc(S(=O)(=O)NNC(=O)c2ccc3c(c2)nc(C)n3CC)cc1 do in these assays?
SENP6 inh: -11; SENP8 block-1: -3; SENP8 block-2: 4; SENP1 inh: 3; HSP90 refold inh: 0; SENP7 inh: 3

What do the screens show for `COc1cccc(OCc2nc3c4cnn(-c5ccccc5)c4ncn3n2)c1`?
SENP6 inh: -22; SENP8 block-1: 6; SENP8 block-2: -96; SENP1 inh: 2; HSP90 refold inh: -1; SENP7 inh: 73*; SENP8 confirm: -8; SENP6 conf: 1; SENP7 confirm: 12; Casp3 select: 21; SENP luc ctr: 4

Results for N#Cc1c(NC(=O)c2ccc([N+](=O)[O-])o2)sc2c1CCC2 ?
SENP6 inh: 80*; SENP8 block-1: 47; SENP8 block-2: 35; SENP1 inh: -82; HSP90 refold inh: -4; SENP7 inh: 15; SENP8 confirm: 58*; SENP6 conf: 79*; SENP7 confirm: 79*; Casp3 select: 76*; SENP luc ctr: 10

What do the screens show for `Cc1ccc(C(=O)N=c2sccn2C)cc1S(=O)(=O)N1CCOCC1`?
SENP6 inh: 2; SENP8 block-1: -6; SENP8 block-2: -182; SENP1 inh: 0; SENP7 inh: 9

What do the screens show for `O=C(Nc1nc2ccccc2s1)C1CCCO1` (stereo not given)?
SENP6 inh: 43; SENP8 block-1: 5; SENP8 block-2: 24; SENP1 inh: 2; HSP90 refold inh: 3; SENP7 inh: 44

Results for Cc1ccc(CCNC(=O)c2cc(S(=O)(=O)N3CCCCC3)c[nH]2)cc1 ?
SENP6 inh: -20; SENP8 block-1: -3; SENP8 block-2: 9; SENP1 inh: 1; HSP90 refold inh: 5; SENP7 inh: -6

How did O=C(NC(=S)Nc1ccc(S(=O)(=O)Nc2nccs2)cc1)c1ccccc1 do in these assays?
SENP6 inh: 64*; SENP8 block-1: 32; SENP8 block-2: 14; SENP1 inh: -1; HSP90 refold inh: 1; SENP7 inh: -2; SENP8 confirm: 60*; SENP6 conf: 59*; SENP7 confirm: 80*; Casp3 select: 61*; SENP luc ctr: 61*

Results for CC1(c2ccccc2)NC(=O)N(NC(=O)COC(=O)c2cc(Br)ccc2O)C1=O (stereo not given) ?
SENP6 inh: -16; SENP8 block-1: -9; SENP8 block-2: -102; SENP1 inh: 4; SENP7 inh: -2

How did COc1cccc(NC(=O)/C=C/c2ccco2)c1 do in these assays?
SENP6 inh: 58*; SENP8 block-1: 84*; SENP8 block-2: 2; SENP1 inh: -5; HSP90 refold inh: -3; SENP7 inh: 92*; SENP8 confirm: -12; SENP6 conf: 88*; SENP7 confirm: 100*; Casp3 select: 93*; SENP luc ctr: 88*

Screening results as filed in PubChem BioAssay.
